Holding throughout (format): cell-based
Test [1] deals with T1, Integrin alpha-V/beta-3 (Homo sapiens) (UniProt P05106+P06756). Nature of the test: Inhibition of human […] alphaVbeta3 expressed in african green monkey Vero E6 cells assessed as inhibition of SNV SN77734 entry at 1 mM.
The target of test [2] is T1, Integrin alpha-V/beta-3 (Homo sapiens). Nature of the test: Inhibition of human alphaVbeta3 receptor expressed in african green monkey Vero E6 cells assessed as inhibition of SNV infection in cells by immunofluorescent assay. In outline: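 SNV infection of Vero E6 cells in a dose-response format. Cells were pretreated 1 h at 37 °C with compound across a concentration range, then exposed to virus for 1 h, washed, and cultured 24–36 h. Infected foci were counted by anti-N immunofluorescence. Inhibition was taken relative to untreated cells and normalized to ReoPro. EC50 derived from curves; points are the mean and standard error of N = 4.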

Test [3] shares this target. Put plainly: Inhibition of human […] alphaVbeta3 expressed in african green monkey Vero E6 cells assessed as inhibition of Andes CHI-7913 viral entry at 10 uM.
The target is the same in test [4]. Put plainly: Inhibition of human […] alphaVbeta3 expressed in african green monkey Vero E6 cells assessed as inhibition of Andes CHI-7913 viral entry at 1 mM.
Test [5] has the same target. Put plainly: Inhibition of human […] alphaVbeta3 expressed in african green monkey Vero E6 cells assessed as inhibition of Hantaan 76/118 viral entry at 1 mM.
Test [6] has the same target. Put plainly: Inhibition of human alphaVbeta3 receptor expressed in african green monkey Vero E6 cells assessed as inhibition of SNV infection in cells at 1 uM by immunofluorescent assay. In outline:
(§1)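 Vero E6 cells (10^4/well, duplicate wells) were grown 24 h at 37 °C in MEM with 2.5% FBS. They were pretreated 1 h at 37 °C with small molecules (1 µM) or cyclic peptides (2 mM, in PBS pH 7.4). SNV strain SN77734 (500–1,000 FFU/ml) was then added for 1 h, then washed out. After 24–36 h, cells were fixed and stained with anti-SNV N plus FITC antibody, and foci counted. % inhibition is relative to untreated cells, normalized to ReoPro 80 µg/ml set as 80%; at least 4 replicates.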

Test [7] concerns the target T2, Integrin alpha-V/beta-1 (Homo sapiens) (UniProt P05556+P06756). Nature of the test: Inhibition of human […] alphaVbeta1 expressed in african green monkey Vero E6 cells assessed as inhibition of PHV-1 entry at 1 mM.
Test [8] addresses T2, Integrin alpha-V/beta-1 (Homo sapiens). Nature of the test: Inhibition of human […] alphaVbeta1 expressed in african green monkey Vero E6 cells assessed as inhibition of PHV-1 entry at 10 uM.
For test [9], the target named is T1, Integrin alpha-V/beta-3 (Homo sapiens). Put plainly: Inhibition of human […] alphaVbeta3 expressed in african green monkey Vero E6 cells assessed as inhibition of SNV SN77734 entry at 10 uM.
Test [10] shares this target. Put plainly: Inhibition of human […] alphaVbeta3 expressed in african green monkey Vero E6 cells assessed as inhibition of Hantaan 76/118 viral entry at 10 uM.
Test [11] shares this target. Nature of the test: Inhibition of human alphaVbeta3 receptor expressed in african green monkey Vero E6 cells assessed as inhibition of SNV infection in cells at 2 mM by immunofluorescent assay. A digest of the protocol: as §1

The source of these data is ChEMBL document CHEMBL1629507, “Small molecule inhibitors of hantavirus infection” (Bioorg Med Chem Lett, 2010).

The source made the active and inactive calls. The calls are words filed in the database; no cut-off is given here. Where a SMILES comes first, the peptide text is derived from it. Bridges are numbered along the chain shown (N, C = ends). [ ]: non-standard residue; d: D form. The star is where a group is joined. Phe(4-F) = N[CH](Cc1ccc(F)cc1)C(=O)O; Tos = Cc1ccc(S(=O)(=O)*)cc1

In the case of `O=C(NCc1ccc2c(c1)OCO2)C(Cc1ccccc1)NS(=O)(=O)c1cccc2cccnc12` (racemic), the inhibition result in test [1], in test [3], in test [4], in test [5], in test [7] and in test [8] was “Active” throughout. Besides, the inhibition entry in test [9] and in [10] was “Active” each time. The inhibition entry in [2] is “Dose-dependent effect”; in test [6] it was 46.5%.
For the molecule `CC(C)C[C@@H]1NC(=O)[C@H](CCC(N)=O)NC(=O)[C@H]([C@@H](C)O)NC(=O)[C@H](CCCCN)NC(=O)[C@H](C(C)C)NC(=O)[C@H](Cc2ccccc2)NC(=O)[C@@H]2CCCN2C(=O)[C@@H](N)CSSC[C@@H](C(=O)O)NC1=O` (H-CPFVKTQLC-OH; disulfide 1-9), in test [11], the inhibition stood at 54.6%.
As for `O=C(NCc1cccs1)C(Cc1ccccc1)NS(=O)(=O)c1ccc2nsnc2c1` (racemic), the inhibition entry in test [1], in test [3], in test [4], in [5], in test [7] and in test [8] was “Active” throughout. Also, the inhibition result in test [9] and in [10] was “Active” in each case. In addition, the inhibition entry is “Dose-dependent effect” in test [2] and 29% in [6].
On to `O=C(NCc1ccc(Cl)cc1)C1CCCN(c2ncnc3onc(-c4ccc(F)cc4)c23)C1` (centres undefined), for which the inhibition in test [6] came out at 23.6%.
With `Cc1cccc(CN2C(=O)c3ccccc3Sc3ccc(C(=O)NCc4ccco4)cc32)c1`, the inhibition in test [6] turned out to be 26%.
Turning to `CC(C)[C@@H]1NC(=O)[C@H](Cc2ccccc2)NC(=O)[C@H]2CCCN2C(=O)[C@@H](N)CSSC[C@@H](C(=O)O)NC1=O`, the inhibition entry in [1], in [3], in test [4], in test [5], in test [7] and in [8] was “Active” throughout. The inhibition entry in test [9] and in test [10] was “Active” in each case. The inhibition in test [11] was 53%.
Take `COc1ccc(CCNC(=O)CN(CCc2ccccc2)S(=O)(=O)c2ccccc2)cc1OC`: in [6], the inhibition is 15.2%.
As to `O=C(NCCc1ccccc1)C(Cc1ccccc1)NS(=O)(=O)c1ccc(Br)cc1` (centres undefined), the inhibition in test [6] was found to be 6.4%.
On to `Cc1ccc(S(=O)(=O)N2CCN(C(=O)CSc3nnc(C)c(=O)[nH]3)C2c2ccccc2)cc1` (centres undefined), for which the inhibition in test [6] came to 4%.
In the case of `COc1cccc(CNC(=O)C(Cc2ccccc2)NS(=O)(=O)c2cccc3cccnc23)c1` (centres undefined), the inhibition in test [6] amounted to 0.8%.
As for `CCN(CCNC(=O)C(Cc1ccccc1)NS(=O)(=O)c1cccc2nsnc12)c1ccccc1` (centres undefined), the inhibition in test [6] was 8%.
The same measure, in the same setting: with `COc1ccc(OC)c(NC(=O)C(Cc2ccccc2)NS(=O)(=O)c2cccc3nsnc23)c1` (centres undefined) the figure was 6.4%.
On to `O=c1c(/C=N/Cc2ccco2)c(CSc2ccc(Cl)cc2)[nH]n1-c1nc2ccccc2s1`, for which the inhibition result in [1], in test [3], in test [4], in [5], in test [7] and in test [8] was “Active” each time. The inhibition result in test [9] and in [10] was “Active” in each case. Also, the inhibition entry was “Dose-dependent effect” in test [2] and 29% in test [6].
Consider `CN1CCN(c2ccccc2NC(=O)C(Cc2ccccc2)NS(=O)(=O)c2cccc3nsnc23)CC1` (centres undefined), for which the inhibition in [6] was 9.6%.
Same read-out and setting: with `C/C=C/C(=O)NC(=S)NNC(=O)C(Oc1ccccc1)Oc1ccccc1` the figure was 16.1%.
The same measure, in the same setting: with `COc1ccc([N+](=O)[O-])cc1NC(=O)C(Cc1ccccc1)NS(=O)(=O)c1cccc2nsnc12` (centres undefined) the figure was 8%.
The same measure, in the same setting: in the case of `NS(=O)(=O)c1ccc(CCNC(=O)C(NS(=O)(=O)c2cccc3nsnc23)c2ccccc2)cc1` (centres undefined) it was 6%; in that of `CCCCN(CC)CCCNC(=O)C1CCCN(c2ncnc3onc(C)c23)C1` (centres undefined), 3.1%.
As for `Nc1c([S+]([O-])Cc2ccc(Cl)cc2)sc2nc(-c3cccs3)cc(-c3ccccc3)c12` (centres undefined), the inhibition in test [6] is 1%.
For the molecule `O=C(NCc1ccccc1)C(Cc1ccccc1)NS(=O)(=O)c1cccc2nsnc12` (centres undefined), in [6], the inhibition was 3.2%.
As to `CCc1ccc(CNC(=O)C2CCCN(c3ncnc4onc(-c5ccc(F)cc5)c34)C2)cc1` (centres undefined), the inhibition in test [6] amounted to 7%.
With `O=C(NCc1ccc(Cl)cc1)C(Cc1ccccc1)NS(=O)(=O)c1cccc2cccnc12` (centres undefined), in test [6], the inhibition was found to be 9.1%.
On to `O=C(NCc1ccc2c(c1)OCO2)C(Cc1ccccc1)NS(=O)(=O)c1cccc2nsnc12` (centres undefined), for which the inhibition in test [6] amounted to 0%.
With `Cc1ccc(C)c(NC(=O)C(Cc2ccccc2)NS(=O)(=O)c2cccc3cccnc23)c1` (centres undefined), the inhibition in test [6] was 0%.
As to `O=S(=O)(c1cccc2cccnc12)N1CCN(Cc2ccc3c(c2)OCO3)CC1`, the inhibition in test [6] came to 0%.
For the molecule `O=C(Cn1c(=O)n(Cc2ccco2)c(=O)c2sc3ccccc3c21)NCc1ccc(Cl)cc1`, in test [6], the inhibition came out at 0%.
Still for that read-out and setting: with `COc1ccccc1CNC(=O)C(Cc1ccccc1)NS(=O)(=O)c1cccc2nsnc12` (centres undefined) the figure was 4.8%; with `O=C(NC1CCCCCC1)C(Cc1ccccc1)NS(=O)(=O)c1cccc2nsnc12` (centres undefined), 0%.
As for `COc1ccc(/C=C(\NC(=O)c2ccccc2)C(=O)NCCCCCC(=O)O)cc1`, the inhibition in [6] worked out at 8%.
Same read-out and setting: with `CCOC(=O)N1CCN(C(=O)C(Cc2ccccc2)NS(=O)(=O)c2ccc3nsnc3c2)CC1` (centres undefined) the figure was 4%.
As to `Cc1ccc(S(=O)(=O)NC(Cc2ccc(F)cc2)C(=O)NC(CCCNC(=N)N)C(=O)O)cc1` (centres undefined) (Tos-[Phe(4-F)]-Arg-OH; configuration not given here), the inhibition in test [6] amounted to 0%.
In the case of `O=C(C(Cc1ccccc1)NS(=O)(=O)c1cccc2cccnc12)N1CCOCC1` (centres undefined), the inhibition in [6] came out at 4.5%.
Turning to `O=C(Nc1ccccc1)C(Cc1ccccc1)NS(=O)(=O)c1cccc2cccnc12` (centres undefined), the inhibition in test [6] stood at 0%.
As to `COc1ccc(C(CC(=O)NCCN2CCOCC2)NS(=O)(=O)c2ccc(Cl)cc2)cc1` (centres undefined), the inhibition in test [6] is 0%.
For the molecule `O=C(N/N=C1\C(=O)N(CN(Cc2ccccc2)Cc2ccccc2)c2ccccc21)c1cccs1`, the inhibition in test [6] amounted to 3.8%.
Still for that read-out and setting: with `CC1(C)CC(=O)c2cc(C(=O)NCCCN3CCOCC3)c(=O)n(-c3ccc(Cl)cc3)c2C1` the figure was 18%.
For the molecule `Cc1ccc(CNC(=O)C(Cc2ccccc2)NS(=O)(=O)c2cccc3cccnc23)cc1` (centres undefined), the inhibition in [6] is 0%.
As for `CCOC(=O)c1sc2nc(SCC(=O)NCc3ccccc3)n(Cc3ccco3)c(=O)c2c1C`, the inhibition in [6] was found to be 25.9%.
With `COc1ccc(N2CCN(C(=O)Cc3csc4nc(-c5ccc(F)cc5)cn34)CC2)cc1`, the inhibition in test [6] worked out at 0%.

In general, inhibition refers to the relative decrease from the control value, in per cent.
